High-throughput results from PubChem BioAssay.
MC4R antag cAMP: human MC4R antagonism in cAMP assay | AID 540295 | actives 0.48% (n = 360,000) | inhibition, % at 6.5 µM | MC4R-expressing cells, MTII-stimulated cAMP, LANCE TR-FRET;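 active means inhibition above its plate's cutoff, the mean of tested wells on that plate plus 3 SD, cut at about 29% in these data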;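 further: 0% = Melanotan II alone and 100% = Melanotan II plus saturating MCL0020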
Target sequence (P32245 whole entry, looked up): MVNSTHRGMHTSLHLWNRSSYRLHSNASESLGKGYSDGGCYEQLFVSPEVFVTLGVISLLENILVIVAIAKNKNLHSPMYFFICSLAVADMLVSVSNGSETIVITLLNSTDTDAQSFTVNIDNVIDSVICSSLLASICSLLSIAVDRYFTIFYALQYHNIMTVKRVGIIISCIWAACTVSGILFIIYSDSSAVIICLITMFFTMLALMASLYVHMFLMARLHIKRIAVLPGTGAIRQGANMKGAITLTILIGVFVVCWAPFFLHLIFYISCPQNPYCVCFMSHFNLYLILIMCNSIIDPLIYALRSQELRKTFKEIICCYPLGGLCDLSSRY
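Test system: U2OS cells stably expressing human melanocortin 4 receptor (MC4R); also added: Melanotan II challenge; compound: 6.5 µM single dose; timing: 30-min compound preincubation, 1-h Melanotan II challenge, 1-h detection, room temperature; signal: Eu-cAMP/anti-cAMP TR-FRET, emission 671 nm; repeats: one well per compound, no replicates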
GalR3 antagonist: antagonists of human GalR3; O60755; HEK293 GalR3-CNG cAMP membrane potential fluorescence; galR3 body fused to GalR1 C-terminus; inhibition, % at 3 µM; actives 0.44% (n = 360,000); AID 651719;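 active means inhibition above the screen-wide average plus 3 SD, cut at about 13% in these data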;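 further: forskolin and galanin both at EC90 stimulate the cells; cAMP rise reported by CNG channel membrane potential dye signal; 0% = forskolin plus galanin with DMSO and 100% = forskolin alone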
Target sequence (O60755 1-299 limits assumed): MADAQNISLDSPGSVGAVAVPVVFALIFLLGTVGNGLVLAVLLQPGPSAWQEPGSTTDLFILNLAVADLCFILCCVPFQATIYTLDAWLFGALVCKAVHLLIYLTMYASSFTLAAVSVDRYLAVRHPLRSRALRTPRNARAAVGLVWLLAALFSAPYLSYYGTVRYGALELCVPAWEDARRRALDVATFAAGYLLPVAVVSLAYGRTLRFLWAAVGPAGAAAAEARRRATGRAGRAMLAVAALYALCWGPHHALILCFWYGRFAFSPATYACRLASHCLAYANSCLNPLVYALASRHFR
Efflux pump inh: blocks antifungal efflux pumps in multiplex yeast assay; S. cerevisiae Candida pump triplex, Nile Red efflux; inhibition, % at 10 µM; actives 0.44% (n = 330,000);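 active means plate passing quality check with inhibition over a set limit, or well fluorescence over plate mean plus 4 SD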;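 further: Nile Red retained in pooled yeast measured as flow cytometry median fluorescence; 0% = buffer negative control and 100% = Enniatin B positive control; higher means more Nile Red kept so more efflux inhibition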
MC4R ag barr: human MC4R agonism via beta-arrestin; activation, % at 8.9 µM; U2OS MC4R beta-arrestin complementation, luminescence; percent of melanotan II response, DMSO zero; actives 0.98% (n = 360,000); P32245;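 active means activation above a per-plate cutoff, the mean activation of sample wells on that plate plus 3 SD, cut at about 8% in these data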
H9c2 TAG inh: reduces triacylglycerol accumulation in H9c2 cells | Nile Red lipid (TAG) fluorescence; cells loaded with 200 µM oleic acid | inhibition, % at 12.5 µM | actives 0.66% (n = 230,000);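 active means pattern-corrected inhibition of lipid staining of at least 50% with the nuclear-stain viability signal not falling by more than 50%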;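 further: 0% = DMSO wells and 100% = triacsin C control wells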
Calb FLC: affects C. albicans growth with fluconazole; C. albicans CaCi-2 + fluconazole, Alamar Blue growth, 48 h; growth inhibition, % (no concentration beside the values); actives 0.57% (n = 300,000); AID 1979;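 active means growth inhibition above about 58% in most replicates, limit read from the data, passing the limit was not always enough; inconclusive means exactly half the replicates above a set limit; inactive means most replicates below a set limit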;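 further: all wells also contain fluconazole at 8 µg/ml as a sub-toxic cotreatment; 0% = median of DMSO wells and 100% = median of geldanamycin control wells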
Cmpd fluor yeast: compound fluorescence in yeast efflux pump counter-screen; S. cerevisiae AD/pABC3, flow cytometry; actives 4% (n = 1,700); fluorescence ratio to DMSO, % at 10 µM; shares compounds with Efflux pump inh;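 active means fluorescence ratio to DMSO above its plate's cutoff, the plate mean ratio plus 5 SD, cut at about 210% in these data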;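 further: unstained yeast with no Nile Red so the signal is compound autofluorescence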
Mdr1 pump inh: blocks the Candida albicans Mdr1 efflux pump in yeast; AID 588518; S. cerevisiae AD/CaMDR1, Nile Red efflux, flow cytometry; shares compounds with Efflux pump inh; inhibition, % at 10 µM; actives 1% (n = 1,700); in the data active means inhibition above about 26%;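 further: 0% = DMSO vehicle and 100% = reference inhibitor; higher means more Nile Red retained so more efflux inhibition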
Cdr2 pump inh: blocks the Candida albicans Cdr2 efflux pump in yeast | S. cerevisiae AD/CaCDR2, Nile Red retention, flow cytometry | Nile Red retention ratio vs DMSO, % at 10 µM | shares compounds with Efflux pump inh | AID 588520 | actives 4% (n = 1,700); in the data active means Nile Red retention ratio vs DMSO above about 190%;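 further: higher ratio means more blocking of Cdr2 efflux of the dye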
Cdr1 pump inh: inhibitors of Candida albicans Cdr1 efflux pump. shares compounds with Efflux pump inh. S. cerevisiae AD/CaCDR1, Nile Red efflux, flow cytometry. inhibition, % at 10 µM. actives 1% (n = 1,700);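 active means inhibition above the screen-wide mean plus twice its standard deviation, cut at about 32% in these data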
The depositor's hits bear a star; ? = inconclusive; / = no result shown. Sampled rows, rich in hits. Any-hit rate of the full collection: about 2.9%.

SMILES	MC4R antag cAMP	GalR3 antagonist	Efflux pump inh	MC4R ag barr	H9c2 TAG inh	Calb FLC	Cmpd fluor yeast	Mdr1 pump inh	Cdr2 pump inh	Cdr1 pump inh
CC1(C(=O)NCc2ccc3c(c2)OCO3)CCN1Cc1csc2ccccc12 (configuration not stated)	-2	-6	/	-1	0	/	/	/	/	/
O=C1c2cc(Cl)ccc2OC2(CCNCC2)C12CC(c1ccccc1)=NO2 (configuration not stated)	6	-8	0	4	26	-11	91	0	95	0
O=C(NN1C(=O)/C(=C/c2ccc(O)c(O)c2)SC1=S)c1ccccc1	5	-11	3.4*	-4	/	-7	116	0	118	0
C[C@H](CO)N1C[C@H](C)[C@@H](CN(C)Cc2ccc(-c3ccccc3)cc2)Oc2c(NC(=O)Nc3ccc(C(F)(F)F)cc3)cccc2C1=O	19	-5	0	0	40	/	92	0	112	0
O=C(O)CN=C(Nc1cc(Cl)cc(Cl)c1)NC(c1ccccc1)c1ccccc1	/	-2	/	/	/	/	/	/	/	/
COc1ccc(C(=O)CC(=O)C(=O)Nc2ccc(Cl)cc2)cc1	-6	-7	1.4*	0	/	-16	82	0	172	1
O=C(CSc1nc2ccccc2c(=O)n1-c1ccc(F)cc1F)Nc1ccc(N2CCOCC2)cc1	-15	-2	19*	0	/	1	104	0	123	0
C[C@H]1CN([C@@H](C)CO)C(=O)c2cccc(NC(=O)Nc3ccc(C(F)(F)F)cc3)c2O[C@@H]1CN(C)S(=O)(=O)c1ccccc1	15	-2	1	-1	19	/	/	/	/	/
O=C1OCCN1C(=O)[C@H]1[C@H](c2ccc(F)cc2)C(c2cccc(Cl)c2)=NN1c1ccccc1	20	-2	1.4*	2	-2	/	110	0	97	0
CCOC(=O)NC(=O)CSc1ccc(S(=O)(=O)N(C)C2CCCCC2)cn1	7	-9	0	-1	-6	/	/	/	/	/
O=C(Oc1ccc(/C=N/NC(=O)c2ccccn2)cc1)c1ccc(Br)cc1	2	-4	7.2*	-3	5	14	101	0	102	0
Cc1ccc(/C=N/n2c(-c3cccnc3)n[nH]c2=S)s1	5	6	0	1	3	-3	/	/	/	/
CC1CCc2c(sc3nc(C(C)(C)C)nc(N4CCN(C(=O)CCl)CC4)c23)C1 (configuration not stated)	23	-4	0.6*	19*	91*	31	111	0	121	0
COc1ccc2c(c1)[C@@]1(OCCC=C[C@H]1C)C(=O)N2Cc1ccc(F)cc1	/	-8	/	/	/	/	/	/	/	/
C/C(=N\Nc1nc(N)cc(Cl)n1)c1ccc(F)cc1	1	-6	0.5*	0	1	8	100	0	101	0
CCc1nnc(NC(=O)COc2ccc3ccccc3c2)s1	13	-9	0	2	/	37	114	0	106	0
O=C(CNC(=O)C1COc2ccccc2O1)N/N=C\c1cccc(O)c1 (configuration not stated)	-3	-1	7.6*	0	-7	8	89	0	87	0
CC/C(O)=C(/C#N)c1nnc2n1CCCCC2	15	-7	0	1	/	6	/	/	/	/
CC1=C(C(=O)N2CCCCCC2)CC(CC(=O)NCCc2ccccn2)C(=O)N1Cc1ccc(C(C)(C)C)cc1 (configuration not stated)	/	-5	/	/	/	/	/	/	/	/
Cc1csc(NC(=O)CCNS(=O)(=O)c2ccc3c(c2)c(=O)n(C)c(=O)n3C)n1	-1	-5	6.7*	0	/	3	98	0	105	0
O=C(CCc1nc2ccccc2c(=O)[nH]1)OCc1cccc(C(F)(F)F)c1	5	-2	0	4	/	13	/	/	/	/
COc1ccc(CNC(=O)C(=O)c2cn(CC(=O)N3CCOCC3)c3ccccc23)cc1	-2	-7	0	-2	/	1	/	/	/	/
CSc1ccccc1C(=O)Nc1ccc(C)c(C)c1	4	3	1.4*	0	/	17	108	0	114	0
COCCCn1c(=S)[nH]c2ccc(N3CCOCC3)cc2c1=O	5	2	1.4*	-4	/	12	120	0	117	0
O=C(CSc1cccc[n+]1[O-])Nc1ccccc1Oc1ccccc1	4	-4	1.0*	-3	71	?	110	0	119	0
SMILES	MC4R antag cAMP	GalR3 antagonist	Efflux pump inh	MC4R ag barr	H9c2 TAG inh	Calb FLC	Cmpd fluor yeast	Mdr1 pump inh	Cdr2 pump inh	Cdr1 pump inh
CN1CCN(C(=O)/C(=C\c2cccs2)NC(=O)c2ccco2)CC1	4	-3	9.7*	-1	1	-6	102	0	104	0
CCOC(=O)[C@]12CCCC=C1N(Cc1ccco1)C(=O)[C@H](CC(=O)N1CCSCC1)C2	/	-5	/	/	/	/	/	/	/	/
CCOCc1nnc(NC(=O)COc2ccc3c(c2)OCO3)s1	3	-9	1.7*	-1	/	9	107	0	98	0
CCN(C(=O)c1ccc(NC(C)=O)cc1)c1ccccc1C	9	6	0	0	/	-3	/	/	/	/
CCC(C)n1cnc2c(c1=O)c1nc3ccccc3nc1n2Cc1ccc(OC)cc1 (configuration not stated)	2	-6	70*	-3	32	98*	100	0	123	1
O=[N+]([O-])c1ccc(N2CCc3ccccc3C2)nc1	10	-8	0.6*	-1	-8	-40	110	0	131	0
Cc1ccc(-n2nc(C)c(NC(=O)CCl)c2C)cc1	17	2	10*	0	7	-14	99	0	104	2
COc1ccc(S(=O)(=O)Nc2ccc3c(c2)N(C(C)=O)CCC3)cc1OC	15	-6	1.0*	-1	4	-1	106	0	100	0
COc1ccc(CN(C)CC(=O)Nc2ccccc2C(F)(F)F)cc1	16	-7	0	1	-9	34	/	/	/	/
CCOCCn1c(=NC(=O)c2cc(Cl)sc2Cl)sc2cc(S(N)(=O)=O)ccc21	/	/	0	/	/	-16	/	/	/	/
